Measured values as given in ChEMBL document CHEMBL1126741 (J Med Chem, 1993).
One block for each molecule: values may come before it.

Key:
[1] = system: Felis catus; test: (§1) Maximum decrease in sympathetic nerve discharge(SND) observed at 1 mg/kg dose in cat; assay type: functional; design: scale not given: the % may be the effect or the level left
Method in brief: (§2)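 Chloralose-anesthetized mongrel cats (80 mg/kg iv), stereotaxic, femoral cannulation. SND integrated cumulatively; pretreatment value averaged over the last 10 min of a 1 h equilibration. Cumulative iv dosing from 0.01 up to 1.0 mg/kg every 20 min, read 15–20 min after each dose. Maximum SND decrease at 1 mg/kg expressed as % control (±SEM); n = 2–8 cats.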

[2] = target: D(2) dopamine receptor (Homo sapiens, UniProt P14416); test: Displacement of [3H]U-86170 from human D2-dopamine receptor expressed in CHO K1 cells; assay type: cell-based
[3] = system: Mus musculus; test: Dose required to obtain hypothermic effect in mice following subcutaneous administration; assay type: functional; conditions: sc
Method in brief: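 Charles River mice (18–22 g), housed singly, given 0.1-mL sc injections at doses spaced in half-log intervals. Rectal temperature read 20 min after injection. Responders were those of four mice per dose that dropped >1.1 °C. ED50 by Spearman–Karber, with 95% confidence intervals.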

[4] = system: Mus musculus; test: Maximum obtainable hypothermic effect up to 30 mg/kg dose in mice expressed as temperature decrease in degree Centigrade; assay type: functional
Method in brief: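 Mice (Charles River, 18–22 g) dosed sc in 0.1 mL at doses up to 30 mg/kg. Rectal temperature measured 20 min after injection. The mean maximum temperature drop at 20 min is recorded as a crude index of efficacy.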

[5] = system: Felis catus; test: Dose required to reduce sympathetic nerve discharge in cats following intravenous administration
[6] = Dose to reduce neuronal firing against 5-HT cells in rats (iv); assay type: functional; conditions: Rattus norvegicus
Method in brief: (§3)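 Male Sprague-Dawley rats (250-350 g) anaesthetised with chloral hydrate 400 mg/kg. Extracellular single-unit firing was recorded by glass microelectrode (pontamine sky blue in 2 M NaCl) from 5-HT cells in dorsal raphe or DA cells in substantia nigra pars compacta, with drug given iv. Cell sites were confirmed histologically by dye mark. ED50 is the dose inhibiting firing by 50%, in µg/kg ±SEM, with n animals.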

[7] = system: Felis catus; test: Dose required to completely shut off sympathetic nerve discharge in cat following intravenous administration; assay type: functional
[8] = system: Felis catus; test: Dose required to reduce sympathetic nerve discharge in cat following intravenous administration; assay type: functional
Method in brief: (§4)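 Mongrel cats (2.5-4.0 kg) anaesthetised with chloralose 80 mg/kg iv, in a stereotaxic frame, femoral artery and vein cannulated. SND was quantified by cumulative integration of slow waves, with a 1 h equilibration and baseline taken over the last 10 min. Cumulative iv doses of 0.01, 0.03, 0.1, 0.3 and 1.0 mg/kg were given every 20 min, each read 15-20 min post-dose. ED50 is the dose reducing SND to 50% of pretreatment (95% CI). Maximum decrease at 1 mg/kg is given as % control ±SEM.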

[9] = Dose to reduce neuronal firing against DA cells in rats (iv); assay type: functional; conditions: Rattus norvegicus; method in brief: as §3
[10] = Dose to reduce neuronal firing against DA cells (antagonist) in rats (iv); assay type: functional; conditions: Rattus norvegicus
[11] = system: Felis catus; test: Maximum decrease in sympathetic nerve discharge(SND) +/-SEM observed at 1 mg/kg dose in cat; assay type: functional; design: scale not given: the % may be the effect or the level left; method in brief: as §2
[12] = system: Felis catus; test: as §1; assay type: functional; design: scale not given: the % may be the effect or the level left; method in brief: as §4; remark: listed apart in the source

D(2) dopamine receptor, sequence (P14416 whole entry): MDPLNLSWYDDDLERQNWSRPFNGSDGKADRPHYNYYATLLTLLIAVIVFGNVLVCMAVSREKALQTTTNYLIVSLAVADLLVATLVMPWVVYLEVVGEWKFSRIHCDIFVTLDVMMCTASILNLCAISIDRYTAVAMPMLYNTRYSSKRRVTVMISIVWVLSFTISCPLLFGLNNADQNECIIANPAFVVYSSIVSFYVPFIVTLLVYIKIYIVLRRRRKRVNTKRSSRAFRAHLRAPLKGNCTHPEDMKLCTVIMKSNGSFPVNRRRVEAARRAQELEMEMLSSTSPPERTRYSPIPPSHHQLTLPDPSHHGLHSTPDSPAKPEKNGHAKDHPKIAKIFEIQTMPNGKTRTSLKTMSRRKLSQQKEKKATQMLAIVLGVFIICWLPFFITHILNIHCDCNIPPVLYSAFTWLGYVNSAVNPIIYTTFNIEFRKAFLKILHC

Compound: CCCN[C@H]1CCc2ccc3[nH]c(C(N)=O)cc3c2C1
Ki [2]: > 1670 nM | ED50 [3]: 17.3 mg/kg | Temperature [4]: 1.8 °C

Compound: CCCN(CCC)[C@@H]1CCc2ccc3[nH]c(C#N)cc3c2C1 [U-92,016-A]
ED50 [6]: 0.0034 mg/kg | ED50 [7]: 0.03 mg/kg | ED50 [8]: 0.017 mg/kg | Control [1]: 0% | ED50 [9]: 0.084 mg/kg | Ki [2]: 35 nM | ED50 [3]: 0.04 mg/kg | Temperature [4]: 7.2 °C

Compound: CCCN(CCC)[C@H]1CCc2ccc3[nH]c(C#N)cc3c2C1
Control [1]: 0% | Ki [2]: 896 nM | ED50 [3]: 1.3 mg/kg | Temperature [4]: 6.3 °C | ED50 [5]: 0.15 mg/kg

Compound: O=C1CC2(CCCC2)CC(=O)N1CCCCN1CCN(c2ncccn2)CC1 [BUSPIRONE]
ED50 [6]: 0.0154 mg/kg | ED50 [8]: 0.08 mg/kg | Control [1]: 43% | ED50 [10]: 0.0113 mg/kg | ED50 [3]: 3 mg/kg | Temperature [4]: 1.9 °C

Compound: CCCN(CCC)[C@H]1CCc2ccc3[nH]c(C(N)=O)cc3c2C1
ED50 [6]: > 0.1 mg/kg | ED50 [8]: 0.19 mg/kg | Control [1]: 10% | Ki [2]: > 1000 nM | ED50 [3]: 1 mg/kg | Temperature [4]: 2.2 °C

Compound: CCCN(CCC)[C@@H]1CCc2cccc(O)c2C1
ED50 [6]: 0.0016 mg/kg | Control [12]: 0% | ED50 [10]: 0.74 mg/kg | ED50 [3]: 1 mg/kg | Temperature [4]: 4 °C | ED50 [5]: 0.01 mg/kg

Compound: CCCN(CC1CC1)[C@H]1CCc2ccc3[nH]c(C(N)=O)cc3c2C1
Control [1]: 14% | Ki [2]: > 1000 nM | ED50 [3]: 9.7 mg/kg | Temperature [4]: 3.3 °C | ED50 [5]: 0.4 mg/kg

Compound: CCCN(CCCCN1C(=O)CC(C)(C)CC1=O)[C@H]1CCc2ccc3[nH]c(C#N)cc3c2C1
Ki [2]: > 333 nM | ED50 [3]: 3.1 mg/kg | Temperature [4]: 3.9 °C

Continued, in another order:

Ki [2]: 44 nM
Compound: CCCN(CCCCN1C(=O)CC(C)(C)CC1=O)[C@@H]1CCc2ccc3[nH]c(C#N)cc3c2C1
Control [1]: 0% | ED50 [3]: 0.13 mg/kg | Temperature [4]: 6.8 °C | ED50 [5]: 0.01 mg/kg

Ki [2]: 389 nM
Compound: CCCN(CC1CC1)[C@@H]1CCc2ccc3[nH]c(C(N)=O)cc3c2C1
Control [1]: 43% | ED50 [3]: 2.3 mg/kg | Temperature [4]: 4 °C | ED50 [5]: 0.9 mg/kg

Ki [2]: 914 nM
Compound: CCCN(CCCCN1C(=O)CC(C)(C)CC1=O)[C@H]1CCc2ccc3[nH]c(C(N)=O)cc3c2C1
ED50 [3]: 4.1 mg/kg | Temperature [4]: 2.2 °C

Ki [2]: 215 nM
Compound: CCCN(CCC)[C@@H]1CCc2ccc3[nH]c(C(N)=O)cc3c2C1
ED50 [6]: > 0.1 mg/kg | ED50 [8]: 0.19 mg/kg | Control [11]: 0% | ED50 [3]: 0.6 mg/kg | Temperature [4]: 3.3 °C

Ki [2]: 38 nM
Compound: CCCN(CCCCN1C(=O)CC(C)(C)CC1=O)[C@@H]1CCc2ccc3[nH]c(C(N)=O)cc3c2C1
Control [1]: 22% | ED50 [3]: 9.7 mg/kg | Temperature [4]: 2.8 °C | ED50 [5]: 0.41 mg/kg

Ki [2]: 857 nM
Compound: CCCN[C@@H]1CCc2ccc3[nH]c(C(N)=O)cc3c2C1
ED50 [3]: 2.3 mg/kg | Temperature [4]: 2.4 °C
